# INS promoter act: TRM-6 insulin promoter activation | TRM-6 cells (human fetal islet line), insulin promoter eGFP reporter, imaging; plate-scaled: unstimulated 0, stimulated control 100 | activation, % at 2 µM | 0.81% of 130,000 active | AID 1296;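 active = activation at 2 µM above a set limit, confirmed on inspection of the cell images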;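 note: share of cells whose green reporter signal exceeds an intensity cutoff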
#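 Material: TRM-6 insulin promoter–eGFP reporter cells. Buffer or medium: Low-glucose (5.5 mM) medium with tamoxifen. Probe or stimulus: tamoxifen at 0.75 µM added at seeding for reporter induction. Times: tamoxifen pre-incubation 15 h overnight, then compound exposure 48 h at 37 °C. Detection: high-content imaging of fixed cells with Hoechst nuclear stain.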
# Numbers stand for hits; - = inactive; [ ] = another dose, or the depositor's remark. The entries come from a sample that favours hits as a whole.
SMILES,INS promoter act
COc1ccc(C(=O)Nc2nc(C)cs2)cc1S(=O)(=O)N1CCCC1,221.1
CC(=O)Nc1ccc(S(=O)(=O)NCc2csc(-c3cccnc3)n2)cc1,-
CCC(=O)N1CCc2cc(S(=O)(=O)NCCCOC)ccc21,-
Cn1nc(-c2ccccc2)c(CO)c1Oc1ccc(F)cc1,-
O=C(NCCCO)C(=O)NCCc1ccc(Cl)cc1,-
CN1CCC(N(C)C(=O)CCc2nc3ccccc3c(=O)[nH]2)CC1,-
CC1CC(C)(C)NC(=S)N1CCCC(=O)N1CCN(c2ccc(F)cc2)CC1 (stereo not drawn),-
CCc1nnc(NC(=O)/C=C/c2ccco2)s1,-
COc1ccc(CSCC(=O)Nc2ccccc2SC)cc1,366.7
O=C(Nc1ccc2c(c1)OCO2)c1ccc(CN2CCOCC2)cc1,-
CS(=O)(=O)N(CCC(=O)O)Cc1ccccc1,-
COc1cc(C(=O)NCc2nnc(SCC(=O)N3CCOCC3)o2)cc(OC)c1OC,-
CC1CCCC(C)N1C(=O)COC(=O)C(Cc1ccccc1)NC(=O)c1cccs1 (stereo not drawn),-
CC(C)c1nc(-c2ccccc2)c(-c2ccccc2)[nH]1,-
CSc1cnc2c(N)nc(N(C)C)nc2n1,-
O=C1c2cccc3c(N4CCCCC4)ccc(c23)C(=O)N1c1ccc(Cl)cn1,-
CCOC(=O)C1CCN(C(=O)Cc2cccs2)CC1,-
Cc1cccc(C)c1NC(=S)N=Nc1c(O)n(C)c2ccc(S(=O)(=O)N3CCOCC3)cc12,514
O=C(CO/N=C/c1cccc([N+](=O)[O-])c1)Nc1ccc2ccccc2c1,-
Cc1ccc(Cl)cc1NC(=O)COC(=O)c1ccc(COc2ccc3c(C)cc(=O)oc3c2)cc1,-
CN(C)C=Nc1c(Br)cc(Br)c2nonc12,203
CCCCC(=O)Nc1ccc(NC(=S)NC(=O)c2cccs2)cc1OC,-
CCOc1ccc(C=NC23CN4CN(CN(C4)C2)C3)cc1,191
Cc1ccc(Nc2nc(Oc3ccc(=O)[nH]n3)nc(N(C)C)n2)cc1,-
CCCNc1c(NC(C)=O)c(=O)oc2ccccc12,-
SMILES,INS promoter act
O=C(Cn1cc(C(=O)C(F)(F)F)c2ccccc21)NCc1ccco1,-
O=C(Cc1ccc(Cl)cc1Cl)OCC(=O)N1CCN(C(=O)c2ccco2)CC1,-
CCOC(=O)/C(C#N)=C1/C=CN(Cc2ccccc2)C=N1,-
CCCCc1ccc(NC(=O)COc2ccc(C(=O)Nc3ccccc3OCC)cc2)cc1,-
OCCN(Cc1ccccc1)CC1CC2C=CC1C2 (stereo not drawn),-
COc1ccc(C(=O)NC(=S)Nc2ccccc2N2CCOCC2)cc1Br,-
C=C(C)COc1ccc2c3c(c(=O)oc2c1OCC(=C)C)CCC3,142.9
O=C1S/C(=C\c2ccc(N3CCOCC3)o2)C(=O)N1Cc1c(F)cccc1Cl,-
COc1ccc(N(C(=O)c2ccco2)S(=O)(=O)c2cccs2)cc1,-
CNC(=O)CSc1nnnn1-c1cc(C)ccc1C,-
Cn1cc(Cl)c(C(=O)NNC(=S)NC2CCCCC2)n1,492
COc1cc(CCC(=O)Nc2ccc(Cl)c(C(F)(F)F)c2)cc(OC)c1OC,277
CCCCC(=O)Nc1ccc(C(=O)Nc2ccc3c(c2)OCO3)cc1,475
Cc1cccc(C(=O)NCC(=O)N2CC(=O)Nc3ccccc32)c1,-
CSc1ccccc1NC(=O)CN(c1cccc(C)c1)S(C)(=O)=O,-
O=C(COC(=O)CCc1nc2ccccc2c(=O)[nH]1)NC(=O)NC1CCCC1,-
O=C(Cn1cc(C(=O)c2ccco2)c2ccccc21)NCc1ccco1,97
NC(=O)C1CCN(C2CC(=O)N(c3ccc(F)c(Cl)c3)C2=O)CC1 (stereo not drawn),86
CSc1nnc(SCC2=NNC(=O)SC2)s1,-
O=C(N/N=C/c1ccc[nH]1)c1ccncc1,-
Cn1nnnc1SCSc1nnnn1C,625.0
COc1ccc(-n2c(Cn3c(=O)sc4ccccc43)nnc2SC)cc1,-
Cc1cc(C)c(OCC(=O)Nc2nnn(C)n2)c(Br)c1,77
O=C(CCCCl)NC(=S)Nc1cc(C(F)(F)F)ccc1N1CCOCC1,-
CC(C)Cn1c(N)c(C(=O)CSc2ccc3c(c2)OCCO3)c(=O)n(C)c1=O,168
SMILES,INS promoter act
CC(C)Cn1c(NCCO)nc2ccccc21,-
CC1Cc2ccccc2N1C(=S)NC(=O)C1(C)CC1(Cl)Cl (stereo not drawn),-
CC(NC(=O)/C=C/c1ccco1)c1nc2ccccc2n1Cc1ccccc1F (stereo not drawn),-
O=C(CCN(NC(=O)c1ccccc1)C1=NS(=O)(=O)c2ccccc21)NC1CCCCC1,-
COc1ccc(-c2c(=O)n(OCc3ccccn3)c3ccccc3[n+]2[O-])cc1OC,-
COCC(=O)N(c1ccccc1)C(C)C(=O)OC (stereo not drawn),-
COc1ccc(CNC(=O)COc2cc(=O)n(C)c3ccccc23)cc1,-
O=C(CCSc1nc2ccccc2s1)N/N=C/c1c(O)ccc2ccccc12,-
CCS(=O)(=O)N1Cc2ccccc2CC1C(=O)Nc1nnc(SCc2ccc(F)cc2)s1 (stereo not drawn),-
CC(C)OC(=O)c1cccc(NC(=O)c2ccccc2)c1,-
N#Cc1c(Sc2ncc(C(F)(F)F)cc2Cl)nsc1C/C=N\OCc1c(F)cccc1Cl,543
O=C(CC1NC(=O)NC1=O)Nc1cccc2ccccc12 (stereo not drawn),569
COc1ccccc1Nc1nnc(C)c(=O)[nH]1,-
Oc1cccc(C(O)CNCc2ccc(OCc3ccc(Cl)cc3Cl)cc2)c1 (stereo not drawn),-
CC(C)Sc1ncc(S(=O)(=O)c2ccccc2)c(=O)[nH]1,-
COc1cc2c(cc1OC)C(C(=O)Nc1cccc(C)n1)C(c1cccnc1)N(C)C2=O (stereo not drawn),-
COc1cc(OC)cc(-c2nnc(SCC(=O)Nc3cc(C)on3)o2)c1,113.2
CCOC(=O)C1C(=O)C=C(Nc2ccccc2F)CC1c1ccccc1 (stereo not drawn),-
O=C(NNS(=O)(=O)c1ccccc1)c1ccc(S(=O)(=O)N2CCCCC2)cc1,-
COc1ccccc1CC(=O)Nc1cc(Cl)ccc1O,-
CCCNC(=O)c1cnc(Sc2ncc(C(F)(F)F)cc2Cl)n1C,-
CC(=O)Nc1ccc(NC(=O)C(C)O/N=C/c2cccc([N+](=O)[O-])c2)cc1 (stereo not drawn),-
Cc1ccc(C(=O)NC(=S)Nc2ccccc2N2CCCC2)cc1[N+](=O)[O-],-
CC(C)(C)C(=O)Nc1cc(C(F)(F)F)ccc1N1CCOCC1,-
COc1ccc(CC(=O)NNc2ncnc3c2cnn3-c2ccc(C)cc2)cc1OC,-
SMILES,INS promoter act
CCn1c(=O)cc(OCC(=O)NCc2ccc(C)o2)c2ccccc21,100
CCN1C(=O)c2cccc3c(S(=O)(=O)Nc4ccccc4OC)ccc1c23,-
CCCC(=O)Nc1ccc(C(=O)Nc2nnc(COCC)s2)cc1,408.3
CC(C)CCN1C(=O)CCC1(C)C(=O)NC1CCCCCCC1 (stereo not drawn),-
COc1cc(NC(=O)Cc2ccccc2OC)cc(OC)c1,435
COc1ccc(CCNC(=O)C2CCCN(c3nn4c(=O)cc(C)nc4s3)C2)cc1OC (stereo not drawn),-
O=C(C1CCCO1)N1CCN(S(=O)(=O)c2cccc3nsnc23)CC1 (stereo not drawn),-
O=C(CN1C(=O)NC2(CCCCC2)C1=O)Nc1ccccc1Cl,-
COc1ccccc1NS(=O)(=O)c1cccc2cccnc12,-

# From PubChem
